A short description of series [1]: Selectivity index, ratio of TC50 for African green monkey Vero cells to IC50 for Herpes simplex virus-1 F VR 733 infected in African green monkey Vero cells. Conditions: read-out: Selectivity Index. It counts as toxicity. The procedure, abridged:
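Vero cells (2.5 × 10^4/well) seeded 24 h, medium removed, infected with HSV-1 at 100 TCID50 for 2 h, then graded compound concentrations added until control CPE reached 4+. IC50 = minimal concentration inhibiting 50% CPE (Reed and Muench); triplicate, at least three separate experiments. […] SI = TC50/IC50.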

The test system of another series is Human alphaherpesvirus 1. Description: Antiviral activity against Herpes simplex virus-1 F VR 733 infected in African green monkey Vero cells assessed as inhibition of virus-induced cytopathic effect. The class given is functional. As to conditions: Human alphaherpesvirus 1, Strain F ATCC VR 733, Vero. The procedure, abridged:
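Vero cells (2.5 × 10^4/well) were seeded for 24 h, then the medium was removed. Cells were infected with HSV-1 at 100 TCID50 for 2 h, then given graded compound concentrations. Incubation continued until control CPE reached 4+. Runs were in triplicate, repeated at least three times. IC50 is the minimal concentration inhibiting 50% of CPE, by Reed and Muench.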
On the technique in general: Cytopathic effects are the visible damage that an infection or toxin causes in cultured cells.

Series [2] in a line: Cytotoxicity against African green monkey Vero cells assessed as growth inhibition after 48 hrs. It counts as cell-based. Conditions: chlorocebus sabaeus, read-out: TC50. Summed up: (§1)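 Vero or MDCK cells (2.5 × 10^4/well) were seeded for 24 h, then exposed to graded compound concentrations. After 48 h at 37 °C and 5% CO2, cytotoxicity was scored by CPE. TC50 was calculated by Reed and Muench analysis.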

Series [3] can be described thus: Selectivity index, ratio of TC50 for MDCK cells to IC50 for Influenza A virus (A/95-359) infected in MDCK cells. It counts as toxicity, cell-based. Conditions: dog, read-out: Selectivity Index. Summed up:
(§2)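 MDCK cells (2.5 × 10^4/well) seeded 24 h, PBS-washed, infected with influenza A/95-359 at 100 TCID50 for 2 h, then exposed to graded compound concentrations until control CPE reached 4+. IC50 = minimal concentration inhibiting 50% of CPE (Reed and Muench); triplicate, at least three separate experiments. […] SI = TC50/IC50.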

Series [4] can be described thus: Cytotoxicity against MDCK cells assessed as growth inhibition after 48 hrs. The class given is cell-based, Canis lupus familiaris. Conditions: dog, read-out: TC50. The procedure, abridged: as §1
The next series relates to Influenza A virus. Description: Antiviral activity against Influenza A virus A/95-359 infected in MDCK cells assessed as inhibition of virus-induced cytopathic effect. It counts as functional, cell-based. Conditions: A/95-359, MDCK. Summed up: as §2
A further series concerns Coxsackievirus B3. Description: Antiviral activity against Coxsackievirus B3 infected in African green monkey Vero cells assessed as inhibition of virus-induced cytopathic effect. It counts as functional. As to conditions: Enterovirus B. The procedure, abridged: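 Vero monolayers were infected with Cox B3 at 100 TCID50 and allowed 2 h adsorption at 37 °C. They were then washed with PBS and kept at 37 °C in MEM with 2% FBS, with or without graded concentrations of test compounds. Read-out was CPE.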

Series [5] can be described thus: Selectivity index, ratio of TC50 for African green monkey Vero cells to IC50 for Coxsackievirus B3 infected in African green monkey Vero cells. As to conditions: read-out: Selectivity Index. The class given is toxicity. Summed up:
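Vero monolayers infected with 100 TCID50 Coxsackie B3 virus, 2 h adsorption at 37 °C, PBS-washed, then held in MEM plus 2% FBS at 37 °C with graded compound concentrations. […] SI = TC50/IC50.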

The results in this text go back to ChEMBL document CHEMBL3994572, “Antiviral Triterpenes from the Twigs and Leaves of Lyonia ovalifolia” (J Nat Prod, 2016).

pIC50: −log10 of the molar value.

As for `Nc1nc2c(ncn2COCCO)c(=O)[nH]1` [ACYCLOVIR], in series [1], the selectivity ratio was more than 244. Further, in the series with Human alphaherpesvirus 1, the pIC50 (in general, the negative decadic logarithm of the IC50, by convention in mol/L) was 6.39. Besides, the CC50 at 48 h in series [2] is more than 100 µM.
As to `CC(=O)OC[C@H]1O[C@@H](O[C@@H]2CC[C@]3(C)C4=C(CC[C@H]3C2(C)C)[C@]2(C(=O)O)CC[C@H]([C@H](C)CC[C@H](O[C@@H]3OC[C@H](O)[C@H](O)[C@H]3O)C(C)(C)O)[C@@]2(C)CC4)[C@H](O)[C@@H](O)[C@@H]1O`, the selectivity ratio is 1.7 in series [3] and more than 7 in series [1]. In addition, the CC50 at 48 h is 57.7 µM in series [4] and more than 100 µM in series [2]. Moreover, the pIC50 is 4.48 in the series on Influenza A virus, not above 4.48 in the series on Coxsackievirus B3 and 4.84 with Human alphaherpesvirus 1.
For the compound `CCOC(=O)C1=C[C@@H](OC(CC)CC)[C@H](NC(C)=O)[C@@H](N)C1` [OSELTAMIVIR], the selectivity ratio in series [3] was 741. The pIC50 in the series with Influenza A virus is 5.77.
Regarding `Cc1cc(CCCOc2c(C)cc(-c3noc(C(F)(F)F)n3)cc2C)on1` [PLECONARIL], the selectivity ratio in series [5] stood at 15400. Also, the pIC50 with Coxsackievirus B3 was 9.00. Besides, the CC50 at 48 h in series [2] was 15.4 µM.
Consider `C[C@H](CCC(=O)C(C)(C)O)[C@H]1CC[C@@]2(C(=O)O)[C@@H]3CCC4=C(CC[C@@H](O[C@@H]5O[C@H](CO)[C@@H](O)[C@H](O)[C@H]5O)C4(C)C)C[C@H]3CC[C@]12C`, for which the figures for the CC50 at 48 h in series [4] and in series [2] were 33.3 µM and 23.1 µM, respectively. Moreover, the selectivity ratio in series [5] and in series [1] was 2.1 throughout. The figures for the pIC50 with Influenza A virus, with Coxsackievirus B3 and with Human alphaherpesvirus 1 were less than 4.95, 4.95 and 4.95, respectively.
For the compound `C[C@H](CCC(=O)C(C)(C)O)[C@H]1CC[C@@]2(C(=O)O)[C@@H]3CCC4=C(CC[C@@H](O)C4(C)C)C[C@H]3CC[C@]12C`, the selectivity ratio in series [3] amounted to 3; in series [5], 7.6; in series [1], 4.3. Also, the CC50 at 48 h in series [4] is 6.4 µM; in series [2] it was 16 µM. Further, the pIC50 in the series on Influenza A virus is 5.68; in the series on Coxsackievirus B3, 5.68; in the series with Human alphaherpesvirus 1, 5.43.
For `C[C@H](CC[C@H](O)C(C)(C)O)[C@H]1CC[C@@]2(C(=O)O)[C@@H]3CCC4=C(CC[C@@H](O)C4(C)C)C[C@H]3CC[C@]12C`, the selectivity ratio in series [3] was 4; in series [5], 10; in series [1], 5.2. The CC50 at 48 h was 19.3 µM in series [4] and 48.1 to 57.7 µM in series [2]. In addition, the pIC50 is 5.32 in the series with Influenza A virus, 5.32 in the series with Coxsackievirus B3 and 4.95 in the series on Human alphaherpesvirus 1.
On to `CC(=O)OC[C@H]1O[C@@H](O[C@@H]2CC[C@]3(C)C4=C(CC[C@H]3C2(C)C)[C@]2(C(=O)O)CC[C@H]([C@H](C)CC[C@H](O)C(C)(C)O)[C@@]2(C)CC4)[C@H](O)[C@@H](O)[C@@H]1O`, for which the selectivity ratio in series [3] came to 1.7; in series [5], 1.7; in series [1], 3. Moreover, the CC50 at 48 h in series [4] and in series [2] was 19.3 µM throughout. For the same compound, the pIC50 with Influenza A virus was 4.95; in the series with Coxsackievirus B3, 4.95; in the series on Human alphaherpesvirus 1, 5.19.
Turning to `NC(=O)c1ncn([C@@H]2O[C@H](CO)[C@@H](O)[C@H]2O)n1` [RIBAVIRIN], the selectivity ratio in series [3] was 895; in series [5], 6.8. For the same compound, the CC50 at 48 h in series [4] is 1160 µM. The pIC50 in the series with Influenza A virus was 5.89; with Coxsackievirus B3, 3.53.
With `C[C@H](CC[C@H](O)C(C)(C)O)[C@H]1CC[C@@]2(C(=O)O)[C@@H]3CCC4=C(CC[C@@H](O[C@@H]5O[C@H](CO)[C@@H](O)[C@H](O)[C@H]5O)C4(C)C)C[C@H]3CC[C@]12C`, the selectivity ratio in series [3] was determined as 3. Besides, the CC50 at 48 h in series [4] stood at 100 µM. Also, the results for the pIC50 in the series with Influenza A virus, in the series with Coxsackievirus B3 and in the series on Human alphaherpesvirus 1 were 4.48, not above 4.48 and not above 4.48, respectively.
On to `CC(=O)OC[C@H]1O[C@@H](O[C@@H]2CCC3=C(CC[C@@H]4[C@H](CC[C@]5(C)[C@@H]([C@H](C)CC[C@H](O)C(C)(C)O)CC[C@@]45C(=O)O)C3)C2(C)C)[C@H](O)[C@@H](O)[C@@H]1O`, for which the CC50 at 48 h in series [4] was 48.1 µM. Also, the results for the pIC50 in the series on Influenza A virus, in the series on Coxsackievirus B3 and with Human alphaherpesvirus 1 were less than 4.95, not above 4.48 and not above 4.48, respectively.
Turning to `C[C@H](CC[C@H](O)C(C)(C)O)[C@H]1CC[C@@]2(C(=O)O)C3=C(CC[C@]12C)[C@@]1(C)CC[C@@H](O)C(C)(C)[C@@H]1CC3`, the values for the selectivity ratio in series [3], in series [5] and in series [1] were 4.3, 4 and 7.6, respectively. The results for the CC50 at 48 h in series [4] and in series [2] were 16 µM and 16 to 19.3 µM, respectively. The pIC50 was 5.43 in the series on Influenza A virus, 5.32 with Coxsackievirus B3 and 5.68 with Human alphaherpesvirus 1.
With `CC(=O)OC[C@H]1O[C@@H](O[C@@H]2CC=C3C[C@H]4CC[C@]5(C)[C@@H]([C@H](C)CC[C@H](O[C@@H]6OC[C@H](O)[C@H](O)[C@H]6O)C(C)(C)O)CC[C@@]5(C(=O)O)[C@@H]4CC[C@H]3C2(C)C)[C@H](O)[C@@H](O)[C@@H]1O`, the pIC50 was less than 4.48 with Influenza A virus, not above 4.48 in the series with Coxsackievirus B3 and 4.71 in the series with Human alphaherpesvirus 1. The selectivity ratio in series [1] was more than 5.2. Further, the CC50 at 48 h in series [2] is more than 100 µM.
In the same order, the values of `C[C@H](CC[C@H](O[C@@H]1O[C@H](CO)[C@@H](O)[C@H](O)[C@H]1O)C(C)(C)O)[C@H]1CC[C@@]2(C(=O)O)C3=C(CC[C@]12C)[C@@]1(C)CC[C@@H](O)C(C)(C)[C@@H]1CC3` are less than 4.48, not above 4.48, 4.64, 2.5 and 57.7 µM.
`C[C@H]1[C@H](C)CC[C@@]23CC[C@]4(C)[C@](OC2=O)([C@H](O)C[C@@H]2[C@@]5(C)C[C@@H](O)[C@@H](O)C(CO)(CO)[C@@H]5CC[C@]24C)[C@H]13`: the values for the pIC50 in the series with Influenza A virus, in the series on Coxsackievirus B3 and in the series on Human alphaherpesvirus 1 were less than 4.48, not above 4.48 and not above 4.48, respectively.
As for `C[C@H](CC[C@H](O)C(C)(C)O)[C@H]1CC[C@@]2(C(=O)O)[C@@H]3CC[C@@H]4C(=CC[C@@H](O)C4(C)C)C[C@H]3CC[C@]12C`, the selectivity ratio in series [3] is more than 3.9. In series [4], the CC50 at 48 h was more than 100 µM. Moreover, the pIC50 in the series on Influenza A virus is 4.59; in the series with Coxsackievirus B3 it was not above 4.48; with Human alphaherpesvirus 1, not above 4.48.
Take `C[C@H](CC[C@H](O[C@@H]1O[C@H](CO)[C@@H](O)[C@H](O)[C@H]1O)C(C)(C)O)[C@H]1CC[C@@]2(C(=O)O)[C@@H]3CC[C@@H]4C(=CC[C@@H](O[C@@H]5O[C@H](CO)[C@@H](O)[C@H](O)[C@H]5O)C4(C)C)C[C@H]3CC[C@]12C`: in series [3], the selectivity ratio is more than 3. The CC50 at 48 h in series [4] is more than 100 µM. Further, the pIC50 in the series with Influenza A virus is 4.48; with Coxsackievirus B3, not above 4.48; with Human alphaherpesvirus 1, not above 4.48.
As to `CC(=O)OC[C@H]1O[C@@H](O[C@@H]2CCC3=C(CC[C@@H]4[C@H](CC[C@]5(C)[C@@H]([C@H](C)CC[C@H](O[C@@H]6OC[C@H](O)[C@H](O)[C@H]6O)C(C)(C)O)CC[C@@]45C(=O)O)C3)C2(C)C)[C@H](O)[C@@H](O)[C@@H]1O`, the pIC50 is less than 4.48 with Influenza A virus, not above 4.48 with Coxsackievirus B3 and not above 4.48 in the series with Human alphaherpesvirus 1.
